# Measured values gathered from unrelated publications.
# Each line is one published result; the experiments were not run side by side.
# Target: Alpha-2B adrenergic receptor (ADRA2B, Homo sapiens, UniProt P18089)
# Tested at: 10 µM
# Residues used in one study (P18089 1-450): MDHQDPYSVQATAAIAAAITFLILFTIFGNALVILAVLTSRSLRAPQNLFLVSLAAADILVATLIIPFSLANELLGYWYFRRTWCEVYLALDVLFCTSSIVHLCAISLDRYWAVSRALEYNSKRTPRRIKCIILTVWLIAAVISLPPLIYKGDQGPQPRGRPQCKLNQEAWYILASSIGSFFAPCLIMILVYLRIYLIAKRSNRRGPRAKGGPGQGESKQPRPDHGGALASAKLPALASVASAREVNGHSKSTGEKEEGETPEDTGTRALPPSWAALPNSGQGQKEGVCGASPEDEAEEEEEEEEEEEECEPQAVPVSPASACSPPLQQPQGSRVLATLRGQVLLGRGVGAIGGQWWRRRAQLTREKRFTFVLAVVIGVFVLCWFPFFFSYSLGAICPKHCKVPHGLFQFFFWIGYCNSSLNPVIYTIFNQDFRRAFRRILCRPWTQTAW
Structure (SMILES),effect on,method,inhibition [%]
COc1cc(NC(C)=O)c(Cl)cc1C(=O)Nc1nccs1,cell-free assay,,-12.7
N#Cc1cc(Cn2c(N3CCCC3)nc3ccccc32)ccc1F,ligand displacement,,18.7
CCN(CC)c1ccc(C2Nc3ccc(C(=O)c4ccccc4)cc3NC3=C2C(=O)CC(C)(C)C3)cc1 (stereo not drawn),ligand displacement,radioligand,-8
CCCNc1nc2ccccc2n1Cc1ccc(Cl)cc1,ligand displacement,,83
O=C(NNS(=O)(=O)c1ccccc1F)c1cc(F)cc(-c2ccccn2)c1,cell-free assay,,-3.78
O=[N+]([O-])C1=Cc2cc(I)ccc2OC1C(F)(F)F (stereo not drawn),ligand displacement,radioligand,66
Oc1cccc(Nc2nc(-c3ccc(F)cc3F)cs2)c1,cell-free assay,,-29.7
CN(C)C(=O)Cn1cc(-c2nc(C3(c4ccc(-c5cnc(N)nc5)cc4)CC3)no2)cn1,cell-free assay,,-3.57
O=C1c2ccccc2C(=O)N1CC#Cc1ccc2c(c1)C=C([N+](=O)[O-])C(C(F)(F)F)O2 (stereo not drawn),ligand displacement,radioligand,70
